Assay results gathered from unrelated publications.
Protocols differ between the studies behind these lines.
Route: oral

For `COc1ccc([C@@H]2CN(C(=O)[C@@H](O)CO)C[C@@]2(C)[C@@H](C)O)cc1OC1CN(c2ccc(C)cn2)C1`, the Tmax was 1.5 h (human, plasma; 5 mg, single dose, healthy volunteers).
`CS(=O)(=O)CCC#N` gave a Tmax of 1 h (human, plasma; 300 mg, multiple doses, once daily).
For `C[C@@H](Nc1cc(F)cc(F)c1)c1cc(C(=O)N(C)C)cc2c(=O)cc(N3CCOCC3)oc12`, the Tmax was 1.53 h (human, plasma; 360 mg, single dose, patients).
`Cn1cc(-c2ccc(S(=O)(=O)[C@@H]3C[C@@H](C(=O)NC4(C#N)CC4)N(C(=O)C4(C(F)(F)F)CC4)C3)c(C(F)(F)F)c2)cn1` has a Tmax of 3.5 h (human, plasma; 300 mg, single dose, fasted, healthy volunteers).
`CCc1nc2c(C)cc(N3CCN(CC(=O)N4CC(O)C4)CC3)cn2c1N(C)c1nc(-c2ccc(F)cc2)c(C#N)s1` has a Tmax of 1.8 h (human, plasma; 600 mg, single dose, fasted, healthy volunteers).
For `C=CC(=O)N(C)CCOc1c(N)ncnc1-c1cc(F)cc(NC(=O)c2ccc(C3CC3)cc2F)c1C`, the Tmax was 1.01 h (human, blood; 60 mg, single dose, healthy volunteers).
`COc1cc(N2CCC(N3CCN(C)CC3)CC2)ccc1Nc1ncnc(Nc2ccccc2S(=O)(=O)C(C)C)n1` has a Tmax of 3.75 h (human, plasma; 325 mg, multiple doses, patients).
The Tmax of `CC(C)(O)c1ccccc1-c1ccc2[nH]c(/C=C/c3ccc(C(F)(F)F)cc3)nc2c1` is reported as 2.9 h (male human, plasma; 50 mg, single dose, fasted).
For `CC(C)(Sc1ccncc1-c1ccc(C#N)c2ccccc12)C(=O)O`, the Tmax was 1.25 h (male human, plasma; 20 mg, single dose, fed, healthy volunteers).
The Tmax of `CC(C)n1cc(C#N)c2cc(-n3cc(C(=O)O)cn3)ccc21` is reported as 2.3 h (human, plasma; 25 mg, single dose, fasted, healthy volunteers).
The Tmax of `C#C[C@]1(COP(=O)(O)OP(=O)(O)OP(=O)(O)O)O[C@@H](n2cnc3c(N)nc(F)nc32)C[C@@H]1O` is reported as 6 h (human, plasma; 200 mg, single dose).
